Screens as filed in PubChem.
Rows were chosen to be rich in hits. Some 3.5% of all compounds tested hit in one or more screens of this group.
MrgX1 agonist: agonists of human MrgX1 receptor; Q96LB2; MrgX1-HEK293 cells, Fluo-4 calcium fluorescence, agonist mode; hits give high values; B-score at 10 µM; hit rate 0.44% among 310,000; AID 588627;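 active = calcium response B-score plate-corrected fluorescence ratio at least 3 library SD, with starting fluorescence B-score inside 5 SD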
Target sequence (Q96LB2 whole entry, looked up): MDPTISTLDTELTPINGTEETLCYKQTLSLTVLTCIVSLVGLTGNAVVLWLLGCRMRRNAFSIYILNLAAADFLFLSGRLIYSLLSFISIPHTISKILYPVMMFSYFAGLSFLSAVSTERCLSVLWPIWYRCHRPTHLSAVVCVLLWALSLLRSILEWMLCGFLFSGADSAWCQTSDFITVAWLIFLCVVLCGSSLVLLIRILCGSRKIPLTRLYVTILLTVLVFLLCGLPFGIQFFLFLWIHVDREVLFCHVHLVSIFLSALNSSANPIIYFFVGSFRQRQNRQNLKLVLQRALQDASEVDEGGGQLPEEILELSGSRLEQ
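Assay system: MrgX1-expressing HEK293 cells / Amount: fifteen thousand cells per well / Doses: test compound in the initial addition of three / Timing: cells plated overnight, dye loaded 0.5 h 37 °C, 0.5 h room temperature / Technique: kinetic calcium dye fluorescence, Fluo-4 NW / Control set: positive and negative controls per plate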
MrgX1 PAM: allosterically activates human MrgX1 receptor signaling; MrgX1-HEK293, Fluo-4 calcium flux, FDSS; hits give high values; AID 588675; hit rate 0.63% among 310,000; B-score at 10 µM;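 active = plate-corrected calcium response at least 3 library SD above typical, normal starting fluorescence, not activating the receptor alone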;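 also: compound read alongside a low EC10 to EC30 dose of BAM8-22 agonist; peak minus trough fluorescence over baseline measured at the second addition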
RGS4 act: potentiators or activators of RGS4; HEK293 M3R/inducible RGS4, carbachol calcium flux Fluo4; hits give low values; hit rate 0.92% among 310,000; B-score at 10 µM;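 active = B-score of the integrated calcium signal more than 4 SD below the library mean, with starting fluorescence not abnormally high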;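 also: negative B-score means reduced calcium response which marks RGS4 activation or potentiation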
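Detection: kinetic calcium fluorescence imaging with Fluo4-AM dye, 2 µM / Material: HEK293 cells with stable M3R and inducible RGS4 / Schedule: recording 10 s baseline at 1 Hz, 100 s post-agonist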
MrgX1 antag: antagonists of human MrgX1 receptor | hit rate 1.3% among 310,000 | MRGX1-HEK293 calcium flux, Fluo-4, BAM8-22 antagonism; hits give low values | Q96LB2 | B-score at 10 µM;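 active = calcium-response B-score plate-corrected more than 3 library SD below zero, starting fluorescence within 5 deviations, no agonist response on first addition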;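 also: peak minus trough fluorescence over baseline after final BAM8-22 challenge near maximal dose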
RGS4 inh: inhibitors of human RGS4 | HEK293 M3R/RGS4 inducible, Fluo-4 calcium flux; hits give high values; triggered by carbachol at its EC20 | hit rate 0.45% among 310,000 | B-score at 10 µM | P49798;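 active = B-score, a plate-corrected calcium signal, over three deviations above library mean, with baseline fluorescence within five deviations of library mean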;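 also: RGS4 expression induced by doxycycline in cells with stable M3 receptor; B-score is computed from the integrated fluorescence ratio over baseline after carbachol; higher B-score means a larger calcium signal and so more RGS4 inhibition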
Target sequence (P49798 whole entry, looked up): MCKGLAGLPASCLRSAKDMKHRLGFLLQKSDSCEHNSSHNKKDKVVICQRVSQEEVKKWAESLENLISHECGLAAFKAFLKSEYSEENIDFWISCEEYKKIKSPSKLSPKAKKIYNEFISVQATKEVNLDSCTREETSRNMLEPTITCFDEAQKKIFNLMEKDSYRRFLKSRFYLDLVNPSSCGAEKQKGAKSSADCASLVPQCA
RGS4 block valid: RGS4 inhibitor validation; AID 492999; HEK293 M3R/RGS4, carbachol calcium Fluo-4 fluorescence; carbachol added at its EC20; 0 = buffer wells, 100 = carbachol control; hit rate 65% among 1,700; shares compounds with RGS4 inh; calcium response, % at 10 µM;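 active = duplicate-averaged calcium response above the buffer-only control mean plus 5 SD of those controls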;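 also: integrated fluorescence ratio F max minus min over baseline F0; higher response in RGS4-induced cells means RGS4 inhibition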
RGS4 uninduced: counter-screen for RGS4 inhibitors: effect in non-induced cells; shares compounds with RGS4 inh; HEK293 M3R non-induced, carbachol calcium Fluo-4; submaximal (EC20) carbachol stimulus; buffer wells 0%, carbachol control wells 100%; activity (percent), % at 10 µM; hit rate 20% among 1,900; call rule not given here;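 also: RGS4 induction absent so cells express M3R without RGS4; higher means more calcium signal and flags a non-specific hit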
M3R basal Ca ctr: second counter-screen for RGS4 inhibitors: non-induced cells without carbachol; shares compounds with RGS4 inh; HEK293 M3R/RGS4 non-induced, Fluo-4 calcium, no carbachol; normalised: buffer wells 0%, carbachol wells 100%; calcium response (agonist-mode artifact), % at 10 µM; hit rate 22% among 1,900;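 active = duplicate-averaged calcium rise in uninduced cells above buffer wells' mean plus 5 SD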
Each line names hits and unclear results; the compound was inactive in the other large screens (follow-up assays come after a bar, where shown).

Cc1ccc2occ(/C=N/NC(N)=S)c(=O)c2c1	RGS4 inh 11 | RGS4 block valid 54% | RGS4 uninduced 66% | M3R basal Ca ctr inactive
Oc1c(Br)cc(Br)cc1CNc1ccc(F)cc1	RGS4 inh 6.5 | RGS4 block valid inactive | RGS4 uninduced inactive | M3R basal Ca ctr inactive
Cc1cc2[nH]c(=O)c(=O)[nH]c2cc1S(=O)(=O)NCc1ccc(Cl)cc1	none
COc1ccc2[nH]c3c(c2c1)CCN1C(=O)N([C@@H](C)C(=O)NCc2ccccc2OC)C(=O)[C@]31C	none
O=C1c2ccccc2NC(c2ccc(-c3cccc([N+](=O)[O-])c3)o2)N1O (stereo unspecified)	none | RGS4 uninduced inactive | M3R basal Ca ctr inactive
CC1CCCC(N2CCN(S(=O)(=O)c3ccccc3)CC2)C1 (stereo unspecified)	none
COc1ccc(C2=NN(CN3C(=O)C(=O)c4ccccc43)C(c3ccc(C)cc3)C2)cc1 (stereo unspecified)	RGS4 inh 6.74 | RGS4 block valid 18.5% | RGS4 uninduced inactive | M3R basal Ca ctr inactive
COc1ccc2c(c1)C(=NNc1ccc(C(=O)O)cc1)c1cc(OC)ccc1-2	RGS4 inh 6.69 | RGS4 block valid 22.5% | RGS4 uninduced inactive | M3R basal Ca ctr inactive
Cc1nc(NC(=O)CSc2nc3cccnc3n2C2CCCCC2)sc1C	none | RGS4 uninduced inactive | M3R basal Ca ctr inactive
CCOC(=O)C1CCN(C(c2cc3c(C)ccc(C)c3[nH]c2=O)c2nnnn2C2CCCCC2)CC1 (stereo unspecified)	none | RGS4 block valid inactive | RGS4 uninduced inactive | M3R basal Ca ctr inactive
COC(=O)CSC1=C(C#N)C(=O)NC(c2ccccc2)S1 (stereo unspecified)	RGS4 inh 5.1 | RGS4 block valid 47% | RGS4 uninduced inactive | M3R basal Ca ctr 9.5%
O=S(=O)(Nc1cccc2ccccc12)c1cccs1	none
Cc1cc(C)c2sc(NNC(=O)c3ccc(S(=O)(=O)N4CCc5ccccc5C4)cc3)nc2c1	none | RGS4 uninduced inactive | M3R basal Ca ctr inactive
Cc1ccc(/C=N/N2CCN(Cc3ccc(C)cc3)CC2)cc1	none | RGS4 block valid inactive | RGS4 uninduced inactive | M3R basal Ca ctr inactive
COc1ccc(OC)c(/C=C/c2[nH]c(=O)[nH]c(=O)c2[N+](=O)[O-])c1	RGS4 inh 10 (no result: MrgX1 agonist, MrgX1 PAM, MrgX1 antag) | RGS4 block valid 34% | RGS4 uninduced inactive | M3R basal Ca ctr inactive
COC(=O)c1ccccc1N(C)S(C)(=O)=O	none
CC1=C(C#N)c2nc(N)c(C#N)c(C)c2/C1=C\c1ccc(-c2ccccc2C(=O)O)o1	RGS4 inh 5.6 (no result: MrgX1 agonist, MrgX1 PAM, MrgX1 antag) | RGS4 block valid 24% | RGS4 uninduced 32% | M3R basal Ca ctr inactive
CCCc1ccc(-c2cc(NC(=O)CSc3nnc(N)s3)n(-c3ccccc3)n2)cc1	RGS4 inh 8.8 | RGS4 block valid 20% | RGS4 uninduced inactive | M3R basal Ca ctr inactive
CC(=O)N1CC(=O)N=C1SCC(=O)Nc1nc(C)c(-c2ccccc2)s1	none | RGS4 block valid inactive | RGS4 uninduced inactive | M3R basal Ca ctr inactive
COc1ccc(S(=O)(=O)/N=C2/NC(=O)/C(=C\c3cc(OC)c(OC)cc3[N+](=O)[O-])S2)cc1	none | RGS4 block valid inactive | RGS4 uninduced inactive | M3R basal Ca ctr inactive
COC(=O)c1cc(-c2ccc(Br)cc2)on1	none
NC(=O)CC(NC(=O)Cc1ccc(Cl)cc1)c1ccc(NC2CCN(Cc3ccccc3)CC2)c([N+](=O)[O-])c1 (stereo unspecified)	none | RGS4 block valid inactive | RGS4 uninduced inactive | M3R basal Ca ctr inactive
Cc1ccc(-c2cc(C(=O)N/N=C/c3c[nH]c4ccccc34)[nH]n2)cc1	none (no result: MrgX1 agonist, MrgX1 PAM, MrgX1 antag) | RGS4 block valid inactive | RGS4 uninduced inactive | M3R basal Ca ctr inactive
CC(C)(C)c1ccc(-c2nc(C=O)c3ccccn23)cc1	none
COc1cccc(OC)c1-c1nn(-c2ncc(C(F)(F)F)cc2Cl)c(=O)o1	none
CCC(C)Nc1nc2c(c(=O)[nH]c(=O)n2C)n1CCC(C)C (stereo unspecified)	none | RGS4 block valid inactive | RGS4 uninduced inactive | M3R basal Ca ctr inactive
O=C(CCSc1ccccn1)c1ccccc1	RGS4 inh 5.7 | RGS4 block valid 5.0% | RGS4 uninduced 36% | M3R basal Ca ctr 18%
CN1CC=C2C(C#N)=C(N)C(C#N)(C#N)[C@H](c3ccoc3)[C@H]2C1	none
O=C(Nc1c2c(nn1-c1ccccc1)CS(=O)C2)c1ccco1 (stereo unspecified)	none
O=S(=O)(Nc1ccc(O)c2ccccc12)c1cccs1	RGS4 inh 8.1 | RGS4 block valid 37% | RGS4 uninduced inactive | M3R basal Ca ctr inactive
COc1cc(C(=O)Nc2cccc3cccnc23)cc(OC)c1OC	none | RGS4 block valid inactive | RGS4 uninduced inactive | M3R basal Ca ctr inactive
O=C(N/N=C/c1c[nH]c2ccccc12)c1[nH]c2ccc(Br)cc2c1-c1ccccc1	RGS4 inh 6.95 (no result: MrgX1 agonist, MrgX1 PAM, MrgX1 antag) | RGS4 block valid 18.0% | RGS4 uninduced 28.5% | M3R basal Ca ctr inactive
COc1ccc2c(c1)cc(C(=O)N[C@@H](CCSC)C(=O)N1CCC(C(=O)O)CC1)n2C	none
NC1=NC(=Nc2ccc(Cl)cc2)c2ccccc21	RGS4 inh 8 | RGS4 block valid 8.0% | RGS4 uninduced inactive | M3R basal Ca ctr inactive
O=[n+]1cc(-c2cccc3ccccc23)n([O-])c2c1CCC2	RGS4 inh 4.9 | RGS4 block valid inactive | RGS4 uninduced inactive | M3R basal Ca ctr inactive
N#Cc1ccccc1NC(=O)C1SC(=Nc2ccccc2)C(C(=O)Nc2ccc(Cl)cc2)=C1N (stereo unspecified)	RGS4 inh 5.8 | RGS4 block valid inactive | RGS4 uninduced inactive | M3R basal Ca ctr inactive
CCOC(=O)/C(=C\c1ccc(OC(F)F)cc1)C1=Nn2c(nnc2-c2ccc(Cl)cc2)SC1	none
O=C(NC1CCCCC1)c1cc(-c2ccccc2O)on1	none
OCCN1CCN(C2Cc3cc(Cl)ccc3Sc3ccc(Cl)cc32)CC1 (stereo unspecified) (tested in a mixture with another compound)	none
CCCCn1c(N)c(N(CC(C)C)C(=O)c2ccc(S(=O)(=O)N3CCC(C)CC3)cc2)c(=O)[nH]c1=O	none
COc1cc(/C=C/C(=O)c2c(O)ccc3c(C)cc(=O)oc23)ccc1O	MrgX1 PAM 6.7 | RGS4 uninduced inactive | M3R basal Ca ctr inactive
COc1cccc(/C=N/c2sc(Cc3ccccc3)c(C)c2C(N)=O)c1O	RGS4 inh 5 | RGS4 block valid 24% | RGS4 uninduced 36% | M3R basal Ca ctr inactive
O=C(CN(C(=O)CNS(=O)(=O)c1ccc(F)cc1)c1ccccc1)NCc1ccco1	none | RGS4 block valid inactive | RGS4 uninduced inactive | M3R basal Ca ctr inactive
O=C(CSc1nc2c(cnn2-c2ccc(F)cc2)c(=O)[nH]1)N1CCCc2ccccc21	none | RGS4 block valid inactive | RGS4 uninduced inactive | M3R basal Ca ctr inactive
